Data published in ChEMBL document CHEMBL1139704, “Discovery of potent inhibitors of pseudomonal quorum sensing via pharmacophore modeling and in silico screening” (Bioorg Med Chem Lett, 2006).
Active and inactive are the calls of the source. The rule behind the calls is not given here.

How the values were obtained:
Format in all cases: functional, organism-based
[1] = system: Pseudomonas aeruginosa; test: Inhibition of pyocyanin production in Pseudomonas aeruginosa
Outline: (§1)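 Overnight nutrient broth cultures were pelleted, resuspended, grown to mid-log phase (OD600 0.3–0.5), and diluted to OD600 0.05. Cultures were exposed to compound in water at 50.00, 25.00, 10.00, 5.00, 2.50, 1.00, 0.10, 0.001 or zero final concentration, shaken 18 h at 37 C. Viable cells were counted, and the pellet OD600 was used to normalise pigment per bacterial OD unit.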

[2] = system: Pseudomonas aeruginosa; test: Inhibition of pyoverdin production in Pseudomonas aeruginosa; outline: as §1
[3] = system: Pseudomonas aeruginosa; test: Inhibition of pyocyanin production in Pseudomonas aeruginosa ATCC 9027; outline: as §1
[4] = system: Pseudomonas aeruginosa; test: Inhibition of pyoverdin production in Pseudomonas aeruginosa ATCC 9027; outline: as §1

In the case of `CCOP(=O)(OCC)O/N=C(/C)c1cccc(C)c1`, the Activity [1] is reported as “inactive” and the Activity [2] is reported as “inactive”.

PHENYL MERCURIC NITRATE showed an IC50 [1] of 3020 nM, an IC50 [2] of 3160 nM and an IC50 [3] of 3.24 µM. For the same compound, the IC50 [4] was 3.98 µM.

THIMEROSAL was tested, and the IC50 [1] was 708 nM, the IC50 [2] was 603 nM and the IC50 [3] was 3.16 µM. It also gave an IC50 [4] of 3.17 µM.

Work on “triethylplumbyl 4-methylbenzenesulfonate” yielded an IC50 [1] of 282 nM, an IC50 [2] of 355 nM and an IC50 [3] of 0.158 µM. For the same compound, the IC50 [4] was 0.794 µM.
